The results in this text go back to ChEMBL document CHEMBL1134796, “Indenopyrazoles as novel cyclin dependent kinase (CDK) inhibitors” (J Med Chem, 2001).

As usually defined, the IC50 is the midpoint of a concentration-inhibition curve. As usually defined, the inhibition in vivo is the share of the control response that was lost under treatment.

The test system of one assay is AG1523. The assay is described as follows: Cytotoxic effect on human AG1523 fibroblast cells. It is filed as functional, cell-based.
In the next assay the test system is HCT-116. The assay is described as follows: Inhibition of HCT116 cell proliferation. The conditions noted are these: Homo sapiens. It is filed as functional, cell-based. In outline: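 HCT116 cells cultured with compound at increasing concentrations. At selected time points, cells fixed with trichloroacetic acid and stained with sulforhodamine B. Unbound dye washed off, and bound dye extracted for optical density reading.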

Assay [1] deals with Cyclin-dependent kinase 4/cyclin D1 (Homo sapiens, UniProt P11802). The assay can be described thus: Inhibition of Cyclin Dependent Kinase 4 cyclin D1. It is filed as protein-complex assay. The method, boiled down: (§1)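 Lysates of insect cells expressing the cdk and its cyclin partner, run in kinase buffer with ³²P-ATP, GST-Rb fusion substrate and the compound at varying concentrations. Reaction stopped with excess EDTA. GST-Rb captured on GSH-Sepharose beads, washed, and counted by scintillation. IC50 is the concentration giving 50% inhibition of kinase activity.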
Cyclin-dependent kinase 4/cyclin D1, sequence (P11802 whole entry, the tested form may be a part): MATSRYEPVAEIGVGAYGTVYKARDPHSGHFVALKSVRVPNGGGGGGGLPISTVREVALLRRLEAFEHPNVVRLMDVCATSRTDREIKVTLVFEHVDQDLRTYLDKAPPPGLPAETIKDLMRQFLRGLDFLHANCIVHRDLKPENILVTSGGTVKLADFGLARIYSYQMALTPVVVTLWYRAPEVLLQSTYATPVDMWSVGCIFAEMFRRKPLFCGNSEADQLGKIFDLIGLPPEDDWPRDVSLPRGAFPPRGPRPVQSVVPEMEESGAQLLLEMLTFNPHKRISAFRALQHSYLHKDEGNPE
Cyclin-dependent kinase 4/cyclin D1, sequence (P24385 whole entry, further chain, the tested form may be a part): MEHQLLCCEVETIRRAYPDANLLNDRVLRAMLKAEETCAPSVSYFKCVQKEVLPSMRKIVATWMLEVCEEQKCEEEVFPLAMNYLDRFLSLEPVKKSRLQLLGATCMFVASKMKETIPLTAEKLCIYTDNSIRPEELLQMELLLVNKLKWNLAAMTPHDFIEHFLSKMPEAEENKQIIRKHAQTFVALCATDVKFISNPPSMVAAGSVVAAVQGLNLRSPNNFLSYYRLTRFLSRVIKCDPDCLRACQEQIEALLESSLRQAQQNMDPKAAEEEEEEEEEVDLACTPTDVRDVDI

The target in assay [2] is Cyclin-dependent kinase 2/cyclin E (Homo sapiens, UniProt P24941). The assay is described as follows: Inhibition of Cyclin-dependent kinase 2-cyclin E. It is filed as protein-complex assay. In outline: as §1
Assay [3] concerns Mus musculus. The assay can be described thus: In vivo antitumor activity in mice at 30 mg/kg/day (dosing schedule Q1DX14). It is filed as functional. The method, boiled down: (§2)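 Female nude mice carrying HCT116 human colon carcinoma xenografts, 1 × 10⁷ cells injected subcutaneously into the inguinal region. Drug given intraperitoneally once daily for 14 days, starting 7 days after cell injection. Tumors excised and weighed on day 15 post-dosing. Growth inhibition index (%) = (1 − mean net tumor weight treated/mean net tumor weight control) × 100.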

The subject of assay [4] is Mus musculus. The assay can be described thus: In vivo antitumor activity in mice at 10 mg/kg/day (dosing schedule Q1DX14). Type of assay: functional. In outline: as §2
For assay [5], the system named is Mus musculus. The assay is described as follows: In vivo antitumor activity in mice at 3 mg/kg/day (dosing schedule Q1DX14); 8/8. Type of assay: functional. The method, boiled down:
(§3)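 Female nude mice bearing HCT116 human colon carcinoma xenografts (1 × 10⁷ cells/animal, injected s.c. into the inguinal region). Drug was given ip once daily for 14 days, starting 7 days after cell injection. On day 15 after dosing, tumors were excised and weighed. Tumor growth inhibition index (%) = (1 − mean net tumor weight treated/control) × 100. Survivors reflect acute drug toxicity.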

Assay [6] deals with Mus musculus. The assay can be described thus: In vivo antitumor activity in mice at 10 mg/kg/day (dosing schedule Q1DX14); 8/8. Type of assay: functional. The method, boiled down:
as §3

Assay [7] concerns Mus musculus. The assay is described as follows: In vivo antitumor activity in mice at 30 mg/kg/day (dosing schedule Q1DX14); 8/8. Type of assay: functional. The method, boiled down:
as §3

The subject of assay [8] is Mus musculus. The assay is described as follows: In vivo antitumor activity in mice at 3 mg/kg/day (dosing schedule Q1DX14). It is filed as functional. In outline: as §2
The nature of assay [9]: Inhibition of protein kinase A (PKA).
In assay [10] the target is Tyrosine-protein kinase ABL1 (Homo sapiens, UniProt P00519). The assay can be described thus: Inhibition of c-Abl kinase.
Tyrosine-protein kinase ABL1, sequence (P00519 whole entry): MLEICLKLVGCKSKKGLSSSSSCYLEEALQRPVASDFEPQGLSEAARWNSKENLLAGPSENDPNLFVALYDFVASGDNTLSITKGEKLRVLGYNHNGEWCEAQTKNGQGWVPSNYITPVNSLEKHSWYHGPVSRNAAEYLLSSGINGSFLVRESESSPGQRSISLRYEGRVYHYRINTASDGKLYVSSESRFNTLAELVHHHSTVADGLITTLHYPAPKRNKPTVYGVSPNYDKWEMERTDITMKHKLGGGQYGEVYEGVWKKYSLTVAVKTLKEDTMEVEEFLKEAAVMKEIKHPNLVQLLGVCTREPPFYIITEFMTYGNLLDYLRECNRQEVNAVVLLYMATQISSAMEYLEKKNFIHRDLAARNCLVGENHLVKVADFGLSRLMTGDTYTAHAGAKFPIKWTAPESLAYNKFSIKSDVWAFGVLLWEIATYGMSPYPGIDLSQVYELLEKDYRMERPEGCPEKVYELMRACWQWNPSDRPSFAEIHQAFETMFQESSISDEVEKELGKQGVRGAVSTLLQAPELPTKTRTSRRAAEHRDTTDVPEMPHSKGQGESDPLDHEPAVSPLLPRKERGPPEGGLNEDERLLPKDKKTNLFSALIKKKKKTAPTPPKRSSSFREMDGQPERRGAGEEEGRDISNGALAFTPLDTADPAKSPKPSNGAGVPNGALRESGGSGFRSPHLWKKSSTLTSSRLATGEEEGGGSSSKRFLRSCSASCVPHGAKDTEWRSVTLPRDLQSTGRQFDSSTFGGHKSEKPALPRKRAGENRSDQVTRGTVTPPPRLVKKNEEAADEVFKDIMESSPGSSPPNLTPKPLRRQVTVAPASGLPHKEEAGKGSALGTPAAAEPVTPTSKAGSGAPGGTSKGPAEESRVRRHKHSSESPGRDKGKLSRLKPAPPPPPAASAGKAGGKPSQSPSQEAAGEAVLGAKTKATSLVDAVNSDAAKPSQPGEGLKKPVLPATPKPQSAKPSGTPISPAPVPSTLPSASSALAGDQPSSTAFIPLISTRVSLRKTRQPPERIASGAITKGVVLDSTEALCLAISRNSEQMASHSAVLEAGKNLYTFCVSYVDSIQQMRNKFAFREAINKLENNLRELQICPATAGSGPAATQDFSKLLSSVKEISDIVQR
The target in a further assay is Protein kinase C (PKC). The assay can be described thus: Inhibition of protein kinase C (PKC). It is filed as protein assay.
In assay [11] the test system is Mus musculus. The assay is described as follows: In vivo antitumor activity in mice at 1 mg/kg/day (dosing schedule Q1DX14); 8/8. It is filed as functional. The method, boiled down:
as §3

In assay [12] the test system is Mus musculus. The assay can be described thus: In vivo antitumor activity in mice at 1 mg/kg/day (dosing schedule Q1DX14). It is filed as functional. The method, boiled down: as §2
Assay [13] relates to Mus musculus. The assay can be described thus: In vivo antitumor activity in mice at 7.5 mg/kg/day (dosing schedule Q1DX14); 5/8. It is filed as functional. In outline: as §3
Assay [14] has as its system Mus musculus. The assay can be described thus: In vivo antitumor activity in mice at 7.5 mg/kg/day (dosing schedule Q1DX14). Type of assay: functional. The method, boiled down: as §2

SMILES strings stand for the structures.

As for `COc1ccc(-c2[nH]nc3c2C(=O)c2c(NC(=O)C(C)C)cccc2-3)cc1`, the IC50 in the assay with AG1523 is above 28000 nM; in the assay with HCT-116, 2900 nM; in [1] it was 35000 nM; in [2], 1400 nM.

As for `COc1ccc(-c2[nH]nc3c2C(=O)c2c(NC=O)cccc2-3)cc1`, the IC50 in the assay on AG1523 is above 63000 nM; in the assay with HCT-116, 690 nM; in assay [1], 200 nM; in [2], 80 nM. Moreover, the Tumor weight in the assay with Mus musculus [3] is 608 mg; in the assay with Mus musculus [4], 871 mg; in the assay on Mus musculus [8], 1171 mg. Further, the inhibition in vivo at 30 mg/kg/day with Mus musculus [3] came out at 43%. This compound gave an inhibition in vivo at 10 mg/kg/day in the assay with Mus musculus [4] of 19%. In addition, the No. survived in the assay on Mus musculus [5], in the assay with Mus musculus [6] and with Mus musculus [7] was 8 in each case. The same compound had an inhibition in vivo at 3 mg/kg/day in the assay on Mus musculus [8] of 0%.

For the compound `COc1ccc(-c2[nH]nc3c2C(=O)c2c(NC(=O)c4ccccc4)cccc2-3)cc1`, the values for the IC50 in assay [1] and in [2] were above 250000 nM and 41000 nM, respectively.

In the case of `COc1ccc(-c2[nH]nc3c2C(=O)c2ccccc2-3)cc1`, the IC50 in assay [9] is 239000 nM; in assay [10] it was above 725000 nM; at Protein kinase C (PKC), above 725000 nM; in assay [1], 45000 nM; in assay [2], 26000 nM.

As to `COc1ccc(-c2[nH]nc3c2C(=O)c2c(NC(=O)C(C)(C)C)cccc2-3)cc1`, the IC50 in the assay with HCT-116 came out at 7500 nM; in [1] it was 45000 nM; in [2], 2100 nM.

As to `COc1ccc(-c2[nH]nc3c2C(=O)c2c(NC(=O)Cc4ccc(N)cc4)cccc2-3)cc1`, the IC50 is above 24000 nM with AG1523, 400 nM in the assay on HCT-116, 480 nM in assay [1] and 38 nM in [2].

`CO[C@@]12[C@H](COC(N)=O)C3=C(C(=O)C(C)=C(N)C3=O)N1C[C@@H]1N[C@@H]12` [MITOMYCIN]: in the assay on Mus musculus [11], the No. survived worked out at 8. In the assay with Mus musculus [12], the Tumor weight is on record as 455 mg and the inhibition in vivo at 1 mg/kg/day was determined as 58%.

Take `COc1ccc(-c2[nH]nc3c2C(=O)c2c(NC(C)=O)cccc2-3)cc1`: the IC50 is 2700 nM with HCT-116, 450 nM in assay [1] and 270 nM in assay [2].

On to `CN1CCC(c2c(O)cc(O)c3c(=O)cc(-c4ccccc4Cl)oc23)[C@@H](O)C1` (mixture of isomers), for which, in the assay on Mus musculus [13], the No. survived is reported as 5. Further, in the assay on Mus musculus [14], the Tumor weight was found to be 538 mg and the inhibition in vivo at 7.5 mg/kg/day stood at 50%.
